TAAR1 antagonist = human TAAR1 antagonists, primary screen, Fluo-8 calcium fluorescence, CHO RD-HGA16 cells; 360,000 compounds, 1.5% hits; inhibition, % at 3 µM; antagonist; Trace amine-associated receptor 1 (Homo sapiens), Q96RJ0;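 active = inhibition above a per-plate cutoff, the mean inhibition of test compounds on that plate plus 3 SD, cut at about 49% in these data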
Target sequence (Q96RJ0 whole entry, looked up): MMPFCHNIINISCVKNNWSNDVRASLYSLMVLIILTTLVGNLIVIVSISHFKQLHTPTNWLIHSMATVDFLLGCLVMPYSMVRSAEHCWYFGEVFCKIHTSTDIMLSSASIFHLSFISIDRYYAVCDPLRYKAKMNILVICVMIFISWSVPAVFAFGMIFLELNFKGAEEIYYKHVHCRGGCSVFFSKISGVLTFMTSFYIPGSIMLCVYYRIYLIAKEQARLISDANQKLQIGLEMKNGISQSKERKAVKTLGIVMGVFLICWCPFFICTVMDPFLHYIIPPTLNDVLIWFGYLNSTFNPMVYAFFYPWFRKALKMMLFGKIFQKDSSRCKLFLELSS
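Test system: hTAAR1-expressing CHO RD-HGA16 cells, Gα16-coupled; Probe or stimulus: EC80 β-phenethylamine stimulus; Compound dosing: single nominal final test compound concentration of 3 µM; Timing: 140 s kinetic read after compound, 140 s after agonist; Signal: Fluo-8 calcium-sensitive fluorescence; Measure: % inhibition of agonist calcium response; Controls: DMSO and EC80 PEA controls.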
TRPML3 agonist = human TRPML3 channel agonists, primary screen, cell-based, HEK293 TRPML3-YFP, Fluo-8 calcium fluorescence, 3 µM; Mucolipin-3 (Homo sapiens), Q8TDD5; 100% = the carbachol control signal; activation, % at 3 µM; 220,000 compounds, 0.29% hits; AID 1448, 2008;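 active = activation above its plate's cutoff, the mean activation of the plate's test wells plus 3 SD, cut at about 12% in these data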
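Test system: TRPML3-YFP stable HEK293 cells. Doses: single point at 3 µM. Incubation: dye loading 1 h 37 °C then 30 min ambient, 125 s read. Signal: Fluo-8 calcium dye fluorescence, ex 470-495, em 515-575 nm. Measure: percent activation from peak-to-basal fluorescence ratio, scaled between DMSO and carbachol.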
TAAR1 agonist = human TAAR1 agonists, primary screen, Fluo-8 calcium fluorescence, CHO RD-HGA16 cells | 360,000 compounds, 0.99% hits | Trace amine-associated receptor 1 (Homo sapiens), Q96RJ0 | vehicle wells 0%, saturating PEA agonist 100% | activation, % at 3 µM | AID 624467, 2012;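 active = activation above the mean activation of all test compounds in the run plus 3 SD, cut at about 38% in these data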
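System: CHO RD-HGA16 cells carrying human TAAR1 plus Gα16; Incubation: 17-24 h seeding, 75 min 37 °C dye, 30 min RT; Measured by: Fluo-8 fluorescence, 5 s baseline then 140 s kinetic read; Control set: DMSO and PEA EC100; Replication: single well for each compound.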
TRPN1 ag = zebrafish TRPN1 channel agonists, primary screen, cell-based, HEK293, calcium fluorescence. HEK293 zebrafish TRPN1-YFP, Fluo-8 calcium fluorescence; 100% = response to 87 µM carbachol. activation, % at 3 µM. 220,000 compounds, 0.18% hits;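 active = activation above its plate's cutoff, the mean activation of test wells on that plate plus 3 SD, cut at about 19% in these data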
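Material: zebrafish TRPN1-YFP in HEK293 cells; Doses: single test compound dose, 3 µM nominal, 0.3% DMSO; Timing: dye loading 1 h at 37 °C, then 30 min room temperature; Technique: intracellular calcium fluorescence with Fluo-8; Benchmarks: high carbachol 87 µM, low DMSO alone.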
GPR7 antagonist = GPR7 receptor antagonists, primary screen, cell-based, fluorescence, single concentration. Neuropeptides B/W receptor type 1 (Homo sapiens), P48145. GPR7-expressing cells, fluorescence antagonist assay. inhibition, % at 4.4 µM. 290,000 compounds, 1.1% hits. AID 1861, 2009; in the data active = inhibition above about 16%, passing the limit was not always enough;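 note: cells stimulated with the agonist NPW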
Target sequence (P48145 whole entry, looked up): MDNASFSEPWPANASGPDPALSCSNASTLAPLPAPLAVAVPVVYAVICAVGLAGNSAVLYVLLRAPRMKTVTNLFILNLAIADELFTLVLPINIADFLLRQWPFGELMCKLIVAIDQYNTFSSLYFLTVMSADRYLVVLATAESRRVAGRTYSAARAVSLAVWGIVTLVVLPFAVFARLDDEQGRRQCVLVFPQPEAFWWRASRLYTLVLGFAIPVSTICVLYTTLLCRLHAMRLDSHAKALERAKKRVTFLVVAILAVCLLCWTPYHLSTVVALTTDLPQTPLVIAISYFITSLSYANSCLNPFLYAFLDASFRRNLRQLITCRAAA
LANA-H2A inh = blockers of LANA interaction with H2A/H2B – biochemical, FP readout, HTS, primary screen; Protein LANA1 (Human herpesvirus 8 type P (isolate GK18)), Q9QR71; cell-free LANA-H2A/H2B peptide, fluorescence polarization; inhibition, % (no concentration beside the values); 320,000 compounds, 0.6% hits; in the data active = inhibition mostly above about 10%, no sharp cut-off; inactive = mostly below about 6.7%
Numbers stand for hits; – = inactive; · = no result shown; ! = not active in a repeat. An excerpt weighted towards active compounds, which were near 3.4% of everything screened.

SMILES	TAAR1 antagonist	TRPML3 agonist	TAAR1 agonist	TRPN1 ag	GPR7 antagonist	LANA-H2A inh
N#C/C(=N\Nc1ccc(Cl)cc1)C(N)=S	–	16	–	25	–	–
COc1ccc(CC(=O)Nc2nc(OCC(F)(F)F)cnc2-c2ccc(Cl)cc2Cl)cc1	–	·	–	·	·	·
Cc1ccc(C2c3c(-c4ccccc4O)n[nH]c3C(=O)N2Cc2ccncc2)cc1 (stereo not given)	–	–	–	–	20	–
C#C[C@]1(O)CC[C@H]2[C@@H]3CCc4cc(O)ccc4[C@H]3CC[C@@]21C	–	–	–	–	–	–
OC(CN(c1ccccc1)c1ccccc1)Cn1cnc2ccccc21 (stereo not given)	57	–	–	–	–	–
COc1ccccc1NS(=O)(=O)c1cccc(NC(=O)Nc2cccc(Cl)c2)c1	79	–	–	–	–	–
O=C(CSCC(=O)Nc1nc(-c2ccc3c(c2)OCO3)cs1)Nc1nccs1	54.1	–	–	–	–	–
CC1CC(OC(=O)C(O)c2ccccc2)CC(C)(C)N1C (stereo not given)	–	·	–	·	·	17
Cc1cccc(CC(Cc2nc3ccccc3[nH]2)c2nc3ccccc3[nH]2)c1 (stereo not given)	52	–	–	–	–	–
CCN(CC)c1ccc(NC(=O)CCc2nnc3ccc(N4CCCC4)nn23)c(C)c1	–	·	–	·	–	28.8
N#Cc1cccc2cnccc12	–	–	–	–	19	–
CC(C)c1ccc(CN2CC(C(=O)Nc3ccccc3)CC2=O)cc1 (stereo not given)	–	–	–	–	17	–
Cc1cc2c(nc1C)CCCN2S(=O)(=O)c1c(C)noc1C	–	·	–	·	·	·
Cc1cc(C(=O)NCC(c2cccs2)N2CCOCC2)ccc1[N+](=O)[O-] (stereo not given)	–	·	–	·	–	–
COc1ccc(NC(=O)c2ccc(Cl)c(S(=O)(=O)N3CCc4ccccc4C3)c2)cn1	66	–	–	–	–	–
O=C(CSc1ncnc2[nH]ncc12)Nc1nc(-c2ccc(F)c(F)c2)cs1	61.8	–	–	–	–	–
O=C(N/N=C\c1cn(-c2ccccc2)nc1-c1ccccc1)c1ccc(Br)o1	54	–	–	–	–	–
Cc1cc(C)c(N(C(=O)CN2C(=O)c3ccccc3S2(=O)=O)C(C(=O)NCC2CCCO2)c2ccc(F)cc2)c(C)c1 (stereo not given)	51.6	–	–	–	–	–
Cn1c(C(=O)OCC(=O)NCc2ccc(F)cc2)cc2occc21	–	·	–	·	·	·
CC(O)COc1ccc(/C(=N/O)c2ccccc2)cc1 (stereo not given)	–	–	38	–	–	–
CCCCN1C(=O)/C(=C/C=C2\Oc3ccccc3N2CC)SC1=S	89.7	–	180.1	–	–	·
CC(C)(C)c1ccc(C(=O)N2CCC(=O)N(C(CO)Cc3ccccc3)CC2)cc1 (stereo not given)	–	–	46.3	–	–	–
O=C(CN1C(=O)NC(CCc2ccccc2)C1=O)Nc1ccc(F)c(F)c1F (stereo not given)	–	·	44	·	·	–
OCC[C@H]1C[C@@H](O)[C@H](O)[C@]2(OCc3ccccc32)O1	–	·	–	·	·	–
COc1cc(CN2CCCCCC2)cc(OC)c1OC	–	·	–	·	–	–
SMILES	TAAR1 antagonist	TRPML3 agonist	TAAR1 agonist	TRPN1 ag	GPR7 antagonist	LANA-H2A inh
Cc1ccc(N/N=C(\C#N)C(N)=S)cc1C	–	13	–	24	–	–
COc1ccc(C(=O)OCC(=O)NC2CC2)cc1F	–	·	–	·	·	–
Oc1[nH]c2ccccc2c1N=Nc1ccccc1F	–	–	39	–	–	–
Cc1ccc(S(=O)(=O)N2CCOCC2)cc1NC(=O)CNCc1ccc(Cl)cc1Cl	59	·	–	·	·	–
CCO[C@@H]1OC(C(=O)N2CCN(Cc3ccc4c(c3)OCO4)CC2)=C[C@H](c2ccc(Br)cc2)[C@H]1CCCO	49	–	–	–	–	–
Cc1cc(N2CCCC2)ccc1/C=C1\NC(=S)N(C)C1=O	–	–	51	–	–	–
Cc1noc(C)c1S(=O)(=O)N(C)C[C@H]1Oc2c(cccc2N(C)C)C(=O)N([C@H](C)CO)C[C@@H]1C	–	·	–	·	·	–
O=C(Nc1ccccc1F)Nc1cccnc1Cl	–	·	–	·	·	–
COc1ccc(C2=Nc3ccccc3NC(=O)C2N(CCc2ccccc2)C(=O)c2cccs2)cc1 (stereo not given)	–	·	44	·	·	·
Cc1ccccc1C(=O)Nc1ccccc1C(=O)NCc1ccccc1	49.0	–	–	–	–	–
C/C(=N\NC(=O)c1cc(O)ccc1O)c1cccc(NC(=O)c2ccc(Cl)cc2)c1	51	·	–	·	–	–
CCC(=O)c1ccccc1OCCCCn1cncn1	–	·	–	·	–	–
COc1ccccc1CC(=O)Nc1ccc([N+](=O)[O-])cc1O	–	–	–	21	29	–
COc1ccc(NC(=O)CSc2nnc(NC(=O)C3CC3)s2)cc1OC	–	·	–	·	–	–
O=C(Nc1ccc(Cl)cc1)C1C2CCC3C(CCC21)C3(Cl)Cl (stereo not given)	56.4	–	–	–	–	·
COc1ccc(CCc2nnc(NS(C)(=O)=O)s2)cc1	–	·	–	·	–	–
CCOC(=O)c1ccc(S(=O)(=O)N2CCN(C/C=C/c3ccccc3)CC2)cc1	–	·	–	·	·	–
Nc1nonc1C(=O)NCCNCc1cc(Br)ccc1OCc1ccccc1F	51	–	40	–	77	–
O=C(Nc1ccc(Cl)cc1)C1Cc2c(-c3ccccc3)ccnc2O1 (stereo not given)	–	·	–	·	·	·
CC(C)(C)c1ccc(/C=N/NC(=O)c2ccccn2)cc1	–	–	–	–	–	–
CCC(C)[C@H]1CNC(=S)N1CCC12CC3CC(CC(C3)C1)C2 (stereo not given in full)	–	·	–	·	·	16
CCOC(=O)CN1C(=O)[C@]2(OCCC=C[C@H]2C)c2ccccc21	–	·	–	·	·	·
O=C(COC(=O)c1cncc(Br)c1)NCc1ccc(Cl)cc1	–	–	–	–	–	167
O=S(=O)(Nc1ccc(F)cc1)c1ccc(S(=O)(=O)N2CCOCC2)cc1	–	·	61	·	·	–
COCCN1C(=O)Cc2c1nc(N)c1c(N)nc(N3CCN(c4ccc(F)cc4)CC3)c(C#N)c21	–	–	–	–	–	–

Screening results from PubChem BioAssay.
